From ChEMBL document CHEMBL3808334, “Synthesis and in vitro evaluation of novel triazine analogues as anticancer agents and their interaction studies with bovine serum albumin” (Eur J Med Chem, 2016)

What was measured:
Assay type in all cases: functional
T47D [1] = experiment: Growth inhibition of human T47D cells assessed as cell growth at 10^-6 M incubated for 48 hrs by sulforhodamine B assay; settings: read-out: Activity
[2] = Growth inhibition of human Hs 578T cells assessed as cell growth at 10^-4 M incubated for 48 hrs by sulforhodamine B assay; settings: read-out: Activity
[3] = Growth inhibition of human MOLT4 cells assessed as cell growth at 10^-6 M incubated for 48 hrs by sulforhodamine B assay; settings: MOLT-4, 48 h, read-out: Activity
SK-MEL-5 = experiment: Growth inhibition of human SK-MEL-5 cells assessed as cell growth at 10^-8 M incubated for 48 hrs by sulforhodamine B assay; settings: SK-MEL-5, 48 h, read-out: Activity
M14 = experiment: Growth inhibition of human M14 cells assessed as cell growth at 10 uM incubated for 48 hrs by sulforhodamine B assay; settings: M14, 48 h, read-out: Activity
[4] = Growth inhibition of human SF539 cells assessed as cell growth at 10^-7 M incubated for 48 hrs by sulforhodamine B assay; settings: SF-539, 48 h, read-out: Activity
A498 = experiment: Growth inhibition of human A498 cells assessed as cell growth at 10^-6 M incubated for 48 hrs by sulforhodamine B assay; settings: A498, 48 h, read-out: Activity
In short: (§1)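 Five-dose assay: five concentrations from 10-fold or ½-log serial dilutions. Cells are plated at 5,000–40,000 per well according to doubling time, grown 24 h, then exposed 48 h at 37 °C, 5% CO₂. Fixed with cold 50% TCA (final addition) for 60 min at 4 °C and stained with 0.4% SRB in 1% acetic acid. Bound dye is solubilized in 10 mM Tris base and read at 515 nm. GI₅₀ is where [(Ti−Tz)/(C−Tz)]×100 = 50, with a time-zero plate as Tz.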

EKVX = experiment: Growth inhibition of human EKVX cells assessed as cell growth at 10^-4 M incubated for 48 hrs by sulforhodamine B assay; settings: read-out: Activity
In short: (§2)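 Cells seeded at 5,000–40,000/well according to doubling time and preincubated 24 h at 37 °C, 5% CO2. Time-zero plates were TCA-fixed. DMSO concentrate was diluted in medium with 50 µg/ml gentamicin to give five concentrations (10-fold or ½ log steps), then exposed 48 h. Cells were TCA-fixed, stained with 0.4% SRB and read at 515 nm. Percent growth was taken against time-zero and control; GI50, TGI and LC50 derived.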

[5] = Growth inhibition of human colon cancer cells incubated for 48 hrs by sulforhodamine B assay; settings: Cancer cell lines; for CC50: read-out: LC50 (the source's name)
MDA-MB-231 = experiment: Growth inhibition of human MDA-MB-231 cells assessed as cell growth at 10 uM incubated for 48 hrs by sulforhodamine B assay; settings: MDA-MB-231, 48 h, read-out: Activity
[6] = Growth inhibition of human LOXIMVI cells assessed as cell growth at 10^-7 M incubated for 48 hrs by sulforhodamine B assay; settings: LOX IMVI, read-out: Activity
[7] = Growth inhibition of human HCC2998 cells assessed as cell growth at 10^-8 M incubated for 48 hrs by sulforhodamine B assay; settings: HCC 2998, 48 h, read-out: Activity; in short: as §2
NCI-H522 = experiment: Growth inhibition of human NCI-H522 cells assessed as cell growth at 10^-8 M incubated for 48 hrs by sulforhodamine B assay; settings: NCI-H522, 48 h, read-out: Activity
A549 = experiment: Growth inhibition of human A549/ATCC cells assessed as cell growth at 10^-8 M incubated for 48 hrs by sulforhodamine B assay; settings: A549, 48 h, read-out: Activity; in short: as §1
[8] = Growth inhibition of human UACC62 cells incubated for 48 hrs by sulforhodamine B assay; settings: UACC-62, 48 h
In short: (§3)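 Cells were plated at 5,000–40,000 per well according to doubling time and preincubated 24 h at 37 °C in 5% CO2; time-zero plates were then TCA-fixed. Five concentrations (10-fold or ½-log dilutions, DMSO stock) were incubated 48 h. Cells were TCA-fixed, stained with 0.4% SRB and read at 515 nm. GI50 was taken where [(Ti−Tz)/(C−Tz)]×100 = 50.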

[9] = Growth inhibition of human SW620 cells assessed as cell growth at 10^-4 M incubated for 48 hrs by sulforhodamine B assay; settings: SW-620, 48 h, read-out: Activity
[10] = Growth inhibition of human OVCAR8 cells assessed as cell growth at 10^-8 M incubated for 48 hrs by sulforhodamine B assay; settings: OVCAR-8, 48 h, read-out: Activity
SK-MEL-28 [11] = experiment: Growth inhibition of human SK-MEL-28 cells assessed as cell growth at 10^-6 M incubated for 48 hrs by sulforhodamine B assay; settings: SK-MEL-28, 48 h, read-out: Activity
[12] = Growth inhibition of human HCT116 cells assessed as cell growth at 10^-8 M incubated for 48 hrs by sulforhodamine B assay; settings: HCT-116, 48 h, read-out: Activity; in short: as §2
T47D [13] = experiment: Growth inhibition of human T47D cells assessed as cell growth at 10^-4 M incubated for 48 hrs by sulforhodamine B assay; settings: read-out: Activity
[14] = Growth inhibition of human SF268 cells incubated for 48 hrs by sulforhodamine B assay; settings: SF-268, 48 h; in short: as §3
[15] = Growth inhibition of human OVCAR4 cells assessed as cell growth at 10 uM incubated for 48 hrs by sulforhodamine B assay; settings: OVCAR-4, 48 h, read-out: Activity
[16] = Growth inhibition of human UO31 cells assessed as cell growth at 10^-6 M incubated for 48 hrs by sulforhodamine B assay; settings: UO-31, 48 h, read-out: Activity
MDA-MB-468 = experiment: Growth inhibition of human MDA-MB-468 cells assessed as cell growth at 10^-5 M incubated for 48 hrs by sulforhodamine B assay; settings: MDA-MB-468, 48 h, read-out: Activity
[17] = Growth inhibition of human HCT15 cells assessed as cell growth at 10^-5 M incubated for 48 hrs by sulforhodamine B assay; settings: HCT-15, 48 h, read-out: Activity; in short: as §2
CCRF-CEM = experiment: Growth inhibition of human CCRF-CEM cells assessed as cell growth at 10^-7 M incubated for 48 hrs by sulforhodamine B assay; settings: read-out: Activity
In short: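 Leukemia line in the five-dose format: five concentrations from 10-fold or ½-log serial dilutions. Plated at 5,000–40,000 cells per well, preincubated 24 h, then compound added for 48 h at 37 °C, 5% CO₂. Sulforhodamine B absorbance read at 515 nm. Growth is computed against time-zero (Tz) and control (C) readings; GI₅₀ is where [(Ti−Tz)/(C−Tz)]×100 = 50.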

SK-MEL-28 [18] = experiment: Growth inhibition of human SK-MEL-28 cells assessed as cell growth at 10^-7 M incubated for 48 hrs by sulforhodamine B assay; settings: SK-MEL-28, 48 h, read-out: Activity
[19] = read-out: LC50 (the source's name)
[20] = read-out: pLC50 (the source's name) (converted)

| Compound | growth at 1 µM (T47D [1]) | growth at 100 µM [2] | growth at 1 µM [3] | growth at 0.01 µM (SK-MEL-5) | growth at 10 µM (M14) | growth at 0.1 µM [4] | growth at 1 µM (A498) | growth at 100 µM (EKVX) | GI50 [5] | TGI [5] | CC50 [5] | growth at 10 µM (MDA-MB-231) | growth at 0.1 µM [6] | growth at 0.01 µM [7] | growth at 0.01 µM (NCI-H522) | growth at 0.01 µM (A549) | GI50 ([8]; read-out: GI50) | TGI ([8]; read-out: TGI) | GI50 ([8]; read-out: pGI50 (converted)) | TGI ([8]; read-out: pTGI (converted)) | further results |
| --- | --- | --- | --- | --- | --- | --- | --- | --- | --- | --- | --- | --- | --- | --- | --- | --- | --- | --- | --- | --- | --- |
| c1ccc(-c2nc(Nc3ccc(-c4nc5ccccc5[nH]4)cc3)nc(N3CCOCC3)n2)cc1 | 78% | -43% | 65% | 101% | -80.7% | 93% | 55% | -66% | 0.99 µM | 2.55 µM | 6.53 µM | -63.3% | 96% | 100% | 100% | 103% | 1.66 µM | 3.48 µM | 1.66 µM | 3.47 µM | CC50 [8, 19]: 7.29 µM; CC50 [8, 20]: 7.24 µM; growth at 100 µM [9]: -84%; growth at 0.01 µM [10]: 101%; growth at 1 µM (SK-MEL-28 [11]): 82%; growth at 0.01 µM [12]: 99%; growth at 100 µM (T47D [13]): -56%; GI50 ([14]; read-out: GI50): 1.64 µM; CC50 [14, 19]: 6.39 µM; TGI ([14]; read-out: TGI): 3.24 µM; GI50 ([14]; read-out: pGI50 (converted)): 1.62 µM; CC50 [14, 20]: 6.46 µM; TGI ([14]; read-out: pTGI (converted)): 3.24 µM; growth at 10 µM [15]: -47.2%; growth at 1 µM [16]: 68%; growth at 10 µM (MDA-MB-468): -57%; growth at 10 µM [17]: -58%; growth at 0.1 µM (CCRF-CEM): 99%; growth at 0.1 µM (SK-MEL-28 [18]): 97% |
| Fc1ccc(-c2nc(Nc3ccc(-c4nc5ccccc5[nH]4)cc3)nc(N3CCOCC3)n2)cc1 | 88% | -3% | 87% | 98% | -7.64% | 92% | 74% | 3% | 2.15 µM | 4.73 µM | 7.9 µM | 5.74% | 95% | 99% | 96% | 95% | 1.7 µM | 3.56 µM | 1.7 µM | 3.55 µM | growth at 100 µM [9]: -44%; growth at 0.01 µM [10]: 101%; growth at 1 µM (SK-MEL-28 [11]): 84%; growth at 0.01 µM [12]: 90%; growth at 100 µM (T47D [13]): -44%; GI50 ([14]; read-out: GI50): 2.82 µM; CC50 [14, 19]: > 100 µM; TGI ([14]; read-out: TGI): 26.5 µM; GI50 ([14]; read-out: pGI50 (converted)): 2.82 µM; CC50 [14, 20]: > 100 µM; TGI ([14]; read-out: pTGI (converted)): 26.3 µM; growth at 10 µM [15]: 59.8%; growth at 1 µM [16]: 90%; growth at 10 µM (MDA-MB-468): -14%; growth at 10 µM [17]: -35%; growth at 0.1 µM (CCRF-CEM): 104%; growth at 0.1 µM (SK-MEL-28 [18]): 91% |
| Clc1ccc(-c2nc(Nc3ccc(-c4nc5ccccc5[nH]4)cc3)nc(N3CCOCC3)n2)cc1 | 19% | -7% | -29% | 100% | -82.6% | 98% | 89% | -15% | 0.26 µM | 0.69 µM | 2.75 µM | -76.7% | 94% | 94% | 100% | 96% | 0.196 µM | 0.432 µM | 0.195 µM | 0.437 µM | growth at 100 µM [9]: -63%; growth at 0.01 µM [10]: 104%; growth at 1 µM (SK-MEL-28 [11]): 84%; growth at 0.01 µM [12]: 99%; growth at 100 µM (T47D [13]): -32%; GI50 ([14]; read-out: GI50): 0.311 µM; TGI ([14]; read-out: TGI): 1.08 µM; GI50 ([14]; read-out: pGI50 (converted)): 0.309 µM; TGI ([14]; read-out: pTGI (converted)): 1.07 µM; growth at 10 µM [15]: -73.9%; growth at 1 µM [16]: 80%; growth at 10 µM (MDA-MB-468): -71%; growth at 10 µM [17]: -76%; growth at 0.1 µM (CCRF-CEM): 99%; growth at 0.1 µM (SK-MEL-28 [18]): 102% |
| c1ccc2[nH]c(-c3ccc(Nc4nc(N5CCCCC5)nc(N5CCOCC5)n4)cc3)nc2c1 | 90% | -12% | 97% | 97% | -24.5% | 96% | 83% | 1% | 2.43 µM | 5.52 µM | 30.2 µM | 23.1% | 95% | 98% | 89% | 94% | 1.96 µM | 4.32 µM | 1.95 µM | 4.37 µM | growth at 100 µM [9]: -53%; growth at 0.01 µM [10]: 96%; growth at 1 µM (SK-MEL-28 [11]): 87%; growth at 0.01 µM [12]: 100%; growth at 100 µM (T47D [13]): -43%; GI50 ([14]; read-out: GI50): 3.21 µM; CC50 [14, 19]: > 100 µM; TGI ([14]; read-out: TGI): 20.1 µM; GI50 ([14]; read-out: pGI50 (converted)): 3.24 µM; CC50 [14, 20]: > 100 µM; TGI ([14]; read-out: pTGI (converted)): 20 µM; growth at 10 µM [15]: 61.2%; growth at 1 µM [16]: 87%; growth at 10 µM (MDA-MB-468): -24%; growth at 10 µM [17]: -49%; growth at 0.1 µM (CCRF-CEM): 96%; growth at 0.1 µM (SK-MEL-28 [18]): 100% |
